The values below come from PubChem BioAssay AID1381 (University of Pittsburgh Molecular Library Screening Center, 2008).

About 1,000 (0.45%) of roughly 220,000 compounds were called active. This is one part of a sample in which actives are shown more often than they occur.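 Rule for the calls: active = plate z-score of nuclear minus cytoplasmic receptor signal below a set negative limit, without overly bright fluorescence or cell loss (cut at about -3.5 in these data, passing the limit was not always enough); inactive = the rest, inconclusive results apart.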

The nature of this test: inhibitors of GR-EGFP nuclear translocation, primary screen, dynein cargo transport inhibitor project, imaging, high-content, 3617.4 mouse cells (AID 1381). The conditions noted are these: stimulated with dexamethasone, 1 µM. Put shortly: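 Schedule: 48 h induction, then 1 h compound, then 30 min agonist, 37 °C. Buffer or medium: tetracycline-free induction medium containing charcoal-stripped FBS. Reagent: 1.0 µM final dexamethasone stimulus. Evaluation: nuclear versus cytoplasmic GR-EGFP signal, averaged per well. Signal: high-content fluorescence imaging after fixation.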

Where [1] appears, read: measured here: cell count per field, at 20 µM.
Setting [2] is: measured here: cytoplasmic GR-EGFP intensity, at 20 µM, stronger effect = higher value.
The mark [3] stands for this setting: measured here: nuclear GR-EGFP intensity, at 20 µM, stronger effect = lower value.
Where [4] appears, read: measured here: cell count per field, at 50 µM.
The mark [5] stands for this setting: measured here: cytoplasmic GR-EGFP intensity, at 50 µM, stronger effect = higher value.
The mark [6] stands for this setting: measured here: nuclear GR-EGFP intensity, at 50 µM, stronger effect = lower value.

On to `CC(=O)c1cc(C#N)c(SCC(=O)Nc2nccs2)nc1C`, for which the z-score was 0.633 (inactive) (at 20 µM, stronger effect = lower value); -0.767 under setting [1]; -0.205 under setting [2]; 1 under setting [3].
In the same order, the values of `CC(C)CNc1ncnc2c1cnn2Cc1ccc(Cl)cc1` are -0.416 (inactive), 0.999, -0.294 and -0.416.
In the same order, the values of `O=C(NCC1CCCO1)c1cc(-c2ccccc2)nc2ccccc12` (stereo not drawn) are 0.068 (inactive), 0.631, -0.236 and 0.0806.
As for `COC(=O)/C=C\C(=O)Nc1cccc([N+](=O)[O-])c1`, the z-score is, setting by setting: (at 20 µM, stronger effect = lower value) -4.05 (active); under setting [1], -0.741; under setting [2], 1.08; under setting [3], -2.26.
In the same order, the values of `Nc1ccccc1Sc1ccc(C(F)(F)F)cc1[N+](=O)[O-]` are -0.595 (inactive), 0.488, -0.213 and -0.319.
On to `O=C1c2cccc3cc(Br)cc(c23)C(=O)N1Nc1ccccc1`, for which the z-score was 0.228 (inactive) (at 20 µM, stronger effect = lower value); 0.252 under setting [1]; -0.199 under setting [2]; 0.671 under setting [3].
In the same order, the values of `CC(=O)c1ccc(-c2nnc(CCC(=O)N(C)Cc3cnc4ccccn34)o2)s1` are -0.0124 (inactive), -0.441, -0.212 and 0.00751.
Consider `Cc1cc(C)c2c3c(sc2n1)C(c1ccccc1)C(C#N)=C(N)O3` (stereo not drawn), for which the z-score is, setting by setting: (at 50 µM, stronger effect = lower value) -4.27 (active); under setting [4], 2.33; under setting [5], 1.49; under setting [6], -2.28.
Regarding `O=S1(=O)CC/C(=N\Nc2ccc(F)cc2)c2ccsc21`, the z-score reads like this: (at 20 µM, stronger effect = lower value) -0.204 (inactive); under setting [1], -0.257; under setting [2], -0.126; under setting [3], -0.15.
As for `C=CCn1cc(C(=O)NCc2ccc(Cl)cc2)c(=O)c2cc(S(=O)(=O)N(CC)CC)ccc21`, the z-score runs as follows: (at 20 µM, stronger effect = lower value) 0.479 (inactive); under setting [1], -0.781; under setting [2], -0.191; under setting [3], 1.32.
In the same order, the values of `CCOc1ccccc1N1CCN(C(=O)COc2ccc3c(C)cc(=O)oc3c2)CC1` are 1.35 (inactive), -0.138, -0.356 and 0.787.
For the compound `O=C(CCc1nnc(CCCCc2ccccc2)o1)NC(c1cccnc1)C(F)(F)F` (stereo not drawn), the z-score is, setting by setting: (at 20 µM, stronger effect = lower value) -0.699 (inactive); under setting [1], 1.17; under setting [2], -0.266; under setting [3], -0.517.
The corresponding values for `COC(=O)[C@@H]1CC[C@H](C)[C@@H](c2ccc(C)cc2)N1C(=O)c1ccc(/C=N/O[C@H](C)c2cn([C@@H]3COC[C@H]3O)nn2)cc1` are 0.697 (inactive), 0.326, -0.241 and 0.639.
`COCCn1c(C)cc(C(=O)COC(=O)/C=C/c2cccc(OC)c2)c1C`: the z-score was -0.49 (inactive) (at 20 µM, stronger effect = lower value); 0.119 under setting [1]; -0.317 under setting [2]; -0.136 under setting [3].
The corresponding values for `Cc1nc(-c2nnc(SCC(=O)Nc3cc(C(F)(F)F)cc(C(F)(F)F)c3)n2C)cs1` are 0.49 (inactive), -0.365, -0.261 and 0.826.
The corresponding values for `CCn1c(SCc2cc(=O)n3ccsc3n2)nc2ccccc21` are -0.0624 (inactive), -0.534, -0.319 and 0.783.
The corresponding values for `O=C(c1cccs1)N1CCN(C(=O)N2CCOCC2)CC1` are -0.705 (inactive), 0.766, -0.299 and -0.226.
Turning to `COc1ccccc1NS(=O)(=O)N(C)C`, the z-score runs as follows: (at 20 µM, stronger effect = lower value) -0.0864 (inactive); under setting [1], 0.4; under setting [2], -0.101; under setting [3], 0.17.
In the same order, the values of `COc1cc(OC)nc(S(C)(=O)=O)n1` are 0.268 (inactive), -0.196, -0.228 and -0.13.
Regarding `O=C1c2ccccc2NC(c2ccccn2)N1NS(=O)(=O)c1ccccc1` (stereo not drawn), the z-score reads like this: (at 20 µM, stronger effect = lower value) -1.12 (inactive); under setting [1], 1.24; under setting [2], -0.348; under setting [3], -0.844.
As for `Cc1cccc(C)c1NC1=NC(=S)N(c2ccc(N(C)C)cc2)C1(C)C`, the z-score by setting is: (at 20 µM, stronger effect = lower value) 1.25 (inactive); under setting [1], 0.0641; under setting [2], -0.0144; under setting [3], 0.985.
Turning to `CCc1ccc(/C=N/NC(=O)c2ccc(OC3CCCC3)cc2)s1`, the z-score is -0.285 (inactive) (at 50 µM, stronger effect = lower value); 0.0349 under setting [4]; -0.199 under setting [5]; -0.114 under setting [6].
On to `Cc1ccc2nc(Nc3ncc4c(n3)CC(C)(C)CC4=O)nc(C)c2c1`, for which the z-score is, setting by setting: (at 20 µM, stronger effect = lower value) 0.135 (inactive); under setting [1], 0.445; under setting [2], -0.285; under setting [3], -0.00084.
As to `Cc1cc(C)c(C#N)c(SCc2[nH]nc3c2C(c2ccccc2)C(C#N)=C(N)O3)n1` (stereo not drawn), the z-score (at 20 µM, stronger effect = lower value) is -0.933 (inactive); the z-score under setting [1] was 1.23; the z-score under setting [2] was -0.0183; the z-score under setting [3] turned out to be -0.255.
The corresponding values for `C/C(CC(=O)Nc1cccc(F)c1)=N\NC(=O)C(=O)NC1CCCCC1` are -0.0686 (inactive), 0.185, -0.304 and -0.00364.
For the compound `CC(NC(=S)Nc1ccccc1)C1COc2ccccc2O1` (stereo not drawn), the z-score (at 20 µM, stronger effect = lower value) is 0.289 (inactive); the z-score under setting [1] was 0.134; the z-score under setting [2] was -0.0607; the z-score under setting [3] is 0.355.
Take `COc1ccc(C(C#N)N2N=C(C)CC2(C)C)cc1` (stereo not drawn): the z-score (at 20 µM, stronger effect = lower value) is -0.0116 (inactive); the z-score under setting [1] was -0.511; the z-score under setting [2] is -0.208; the z-score under setting [3] worked out at -0.808.
`CCOC(=O)C1=C(C)OC(N)=C(C#N)C1c1cncc(-c2ccc(F)cc2)c1` (stereo not drawn): the z-score is -3.9 (active) (at 20 µM, stronger effect = lower value); -0.136 under setting [1]; 0.28 under setting [2]; -1.42 under setting [3].
The corresponding values for `CSCCC(NC(=O)COc1ccccc1)C(=O)Nc1ccc(C)cc1` (stereo not drawn) are 0.137 (inactive), 0.845, 0.202 and 0.24.
In the same order, the values of `CC1=C/C(=N\S(=O)(=O)c2ccccc2)C(C(C)C)=CC1=O` are -0.707 (inactive), -0.217, -0.313 and 0.209.
Take `O=C(NNC(=O)c1ccccc1[N+](=O)[O-])Nc1ccccc1C(F)(F)F`: the z-score (at 20 µM, stronger effect = lower value) was -1.96 (inactive); the z-score under setting [1] amounted to 0.934; the z-score under setting [2] stood at -0.0968; the z-score under setting [3] is -0.966.
The corresponding values for `O=C1C=C(c2ccc(Cl)cc2)C(=O)N1Nc1ccccc1` are -4.4 (active), -0.124, 2.35 and -1.87.
In the same order, the values of `CC(=O)Cn1ncc(N2CCOCC2)c(Br)c1=O` are 1.61 (inactive), -0.679, -0.251 and 0.837.
For the compound `O=C(Nc1ccccc1)c1nnsc1S(=O)(=O)c1ccc(Cl)cc1`, the z-score is -5.03 (active) (at 20 µM, stronger effect = lower value); 0.905 under setting [1]; 0.759 under setting [2]; -1.85 under setting [3].
The corresponding values for `O=C1/C(=C/c2ccc3c(c2)OCO3)CCC/C1=C\c1ccc2c(c1)OCO2` are 0.645 (inactive), -1.87, 1.28 and 0.356.
For `C=CCOC(=O)C1=C(C)OC(N)=C(C#N)C1c1ccc(F)cc1` (stereo not drawn), the z-score was -1.1 (inactive) (at 20 µM, stronger effect = lower value); 0.643 under setting [1]; -0.165 under setting [2]; -0.354 under setting [3].
As for `CC1(C)CCSC(/C=C/c2ccccc2)=N1`, the z-score is, setting by setting: (at 20 µM, stronger effect = lower value) -6.85 (active); under setting [1], 1.01; under setting [2], 1.09; under setting [3], -2.95.
The corresponding values for `CC(=O)Nc1ccc(S(=O)(=O)NCC(=O)OCc2cc(=O)oc3ccc4ccccc4c23)cc1` are 0.304 (inactive), -0.781, -0.141 and -0.169.
`Cc1ccc(CNC(=O)Cn2c(=O)c3sccc3n(Cc3cccc([N+](=O)[O-])c3)c2=O)cc1`: the z-score (at 20 µM, stronger effect = lower value) is -0.763 (inactive); the z-score under setting [1] was 0.845; the z-score under setting [2] stood at -0.184; the z-score under setting [3] was found to be -0.435.
The corresponding values for `CCCn1c(SCC(=O)Nc2ccc(C)c(S(=O)(=O)N3CCOCC3)c2)n[nH]c1=O` are 1.09 (inactive), 0.0169, -0.261 and 0.257.
`CC1CCN(C(=O)c2ccc(CSc3ccc(Cl)cc3)cc2)CC1`: the z-score was -0.555 (inactive) (at 20 µM, stronger effect = lower value); 0.71 under setting [1]; -0.258 under setting [2]; -0.29 under setting [3].
The corresponding values for `COCC1CCCN(Cc2nc(-c3ccc4c(c3)OCO4)no2)C1` (stereo not drawn) are 0.118 (inactive), 0.19, -0.27 and 0.224.
